According to PMC10962891 (Hepatology Communications, 2024):
“Also recorded” adds a separate entry of the source. Values belong to the compound of their own block, whether it stands above or below them.

Columns and labels:
[1] = target: T1, human FXRα2 (Homo sapiens, UniProt Q96RI1); test: FXR luciferase reporter assay in 293T cells transfected with FXRα2; format: cell-based; conditions: for EC50: read-out: EC50 for FXR (cell-based reporter assay, composite EC50), second column entry, 293T cells expressing FXRα2, RXRα, ASBT, repeated thrice for L-TyrCDCA only
T1 sequence (Q96RI1 1-472 isoform Q96RI1-2): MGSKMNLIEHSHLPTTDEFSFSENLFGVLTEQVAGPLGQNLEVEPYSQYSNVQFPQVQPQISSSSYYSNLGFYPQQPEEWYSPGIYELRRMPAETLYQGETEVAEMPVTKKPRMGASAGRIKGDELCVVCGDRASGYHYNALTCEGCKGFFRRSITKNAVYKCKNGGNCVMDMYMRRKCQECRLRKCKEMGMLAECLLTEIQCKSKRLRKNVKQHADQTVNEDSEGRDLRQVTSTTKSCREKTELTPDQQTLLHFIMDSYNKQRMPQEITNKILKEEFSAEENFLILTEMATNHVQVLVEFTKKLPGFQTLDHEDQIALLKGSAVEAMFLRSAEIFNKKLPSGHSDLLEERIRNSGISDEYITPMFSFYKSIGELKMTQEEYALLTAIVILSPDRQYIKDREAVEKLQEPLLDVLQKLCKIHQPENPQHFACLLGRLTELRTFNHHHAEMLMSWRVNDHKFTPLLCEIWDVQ
T1 sequence (P19793 1-462 partner): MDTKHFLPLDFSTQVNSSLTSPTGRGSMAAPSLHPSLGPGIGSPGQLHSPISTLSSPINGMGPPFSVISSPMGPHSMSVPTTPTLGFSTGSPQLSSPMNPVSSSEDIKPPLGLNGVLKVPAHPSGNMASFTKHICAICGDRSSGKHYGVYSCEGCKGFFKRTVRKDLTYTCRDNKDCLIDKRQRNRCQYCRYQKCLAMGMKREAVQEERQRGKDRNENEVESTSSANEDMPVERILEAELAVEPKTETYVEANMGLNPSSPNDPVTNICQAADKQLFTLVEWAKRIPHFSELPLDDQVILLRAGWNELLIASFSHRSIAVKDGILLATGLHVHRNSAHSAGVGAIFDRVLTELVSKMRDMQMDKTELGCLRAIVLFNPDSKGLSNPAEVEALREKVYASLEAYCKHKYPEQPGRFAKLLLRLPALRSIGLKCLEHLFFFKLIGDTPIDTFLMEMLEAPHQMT
Outline: (§1)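 293T cells (70–80% confluent) were co-transfected by lipofection with FXRα2 or FXRα4 (10 ng), RXRα (2 ng), an Shp-element firefly reporter (5 ng), Renilla pRL-TK (2 ng), ASBT or NTCP (0 or 1 ng) and GFP filler to 100 ng. After 24 h, cells received 0.1% DMSO, a 10 µM positive control, or test compounds in serum-free medium for 24 h. Firefly:Renilla ratios were set relative to DMSO; quadruplicates, 3 independent runs.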

[2] = target: T2, human TGR5 (Homo sapiens, UniProt Q8TDU6); test: cell-based
T2 sequence (Q8TDU6 1-330): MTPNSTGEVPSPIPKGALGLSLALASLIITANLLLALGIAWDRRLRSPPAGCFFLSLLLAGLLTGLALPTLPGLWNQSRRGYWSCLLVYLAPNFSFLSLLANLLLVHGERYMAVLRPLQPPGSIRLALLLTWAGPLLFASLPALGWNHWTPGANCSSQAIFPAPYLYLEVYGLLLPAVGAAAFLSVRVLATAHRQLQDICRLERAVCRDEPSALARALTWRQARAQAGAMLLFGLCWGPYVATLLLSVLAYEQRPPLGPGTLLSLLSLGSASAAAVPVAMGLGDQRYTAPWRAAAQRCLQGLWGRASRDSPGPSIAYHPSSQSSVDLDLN

[3] = system: microbial composition; conditions: initial tests; cited from earlier work
[4] = mice, considerable dose; cited from earlier work
[5] = target: T3, human FXRα4 (Homo sapiens, UniProt Q96RI1); test: FXR luciferase reporter assay in 293T cells transfected with FXRα4; format: cell-based; conditions: 10 µM, cells overexpressing FXRα4, independent of bile salt importer
T3 sequence (Q96RI1 1-482 isoform Q96RI1-4): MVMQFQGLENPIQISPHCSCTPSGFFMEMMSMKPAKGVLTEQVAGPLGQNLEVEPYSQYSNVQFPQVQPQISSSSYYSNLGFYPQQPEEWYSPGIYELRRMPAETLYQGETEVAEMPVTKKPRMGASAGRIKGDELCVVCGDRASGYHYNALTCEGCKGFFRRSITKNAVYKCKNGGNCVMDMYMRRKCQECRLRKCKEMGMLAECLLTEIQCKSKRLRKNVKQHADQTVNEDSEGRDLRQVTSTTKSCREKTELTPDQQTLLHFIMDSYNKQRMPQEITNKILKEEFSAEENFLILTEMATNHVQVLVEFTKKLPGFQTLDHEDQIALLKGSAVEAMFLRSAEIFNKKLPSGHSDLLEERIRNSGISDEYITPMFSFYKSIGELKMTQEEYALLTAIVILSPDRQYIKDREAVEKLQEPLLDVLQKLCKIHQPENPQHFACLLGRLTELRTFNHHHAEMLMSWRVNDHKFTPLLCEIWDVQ
T3 sequence (P19793 1-462 partner): T1 sequence (P19793 1-462 partner)
Outline: as §1

[6] = system: C. difficile; conditions: cited from earlier work
[7] = system: RAW264.7 cells; test: LPS-induced cytokine release; format: cell-based, murine; conditions: then 3 ng/mL LPS 23 h; for effect on LPS-enhanced medium levels of TNFα and IL-6: 100 µM pretreatment 1 h
Outline: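 RAW264.7 cells at 70–80% confluency were pretreated 1 h in serum-free medium with 0.1% DMSO, a 50 µM positive control, or test compounds. LPS (E. coli O128:B12, 3 ng/mL) was then added for 23 h. Cleared supernatants (300 g, 10 min) were assayed for IL-6 and TNFα by ELISA, normalized to cellular protein. Quadruplicates; three repeats.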

[8] = system: C. difficile; conditions: cited from earlier work; remark: listed apart in the source
[9] = target: T2, human TGR5; format: cell-based; conditions: 10 µM positive control, 293T cells -/+ TGR5 overexpression

SMILES: CC(C)C[C@H](NC(=O)CC[C@@H](C)[C@H]1CC[C@H]2[C@@H]3[C@H](O)C[C@@H]4C[C@H](O)CC[C@]4(C)[C@H]3C[C@H](O)[C@]12C)C(=O)O [LeuCA, leucocholic acid]
- effect on microbial composition in vitro [3]: did not affect
- detection in portal blood or bile after repeated oral gavage [4]: failure to detect; also recorded: did not lead to detection

SMILES: CC[C@H]1[C@@H](O)[C@@H]2[C@H](CC[C@]3(C)[C@@H]([C@H](C)CCC(=O)O)CC[C@@H]23)[C@@]2(C)CC[C@@H](O)C[C@@H]12 [OCA, obeticholic acid, reference compound]
- FXR reporter activation in mock-transfected cells (-OSTαβ) ([1]; 10 µM, FXRα2/RXRα, no transporter): able to activate FXR
- FXR reporter activation ([1]; 10 µM, cells overexpressing FXRα2, independent of bile salt importer): strongly activated
- FXR reporter activation [5]: strongly activated

SMILES: C[C@H](CCC(=O)N[C@@H](Cc1ccccc1)C(=O)O)[C@H]1CC[C@H]2[C@@H]3[C@H](O)C[C@@H]4C[C@H](O)CC[C@]4(C)[C@H]3C[C@H](O)[C@]12C [PheCA, phenylalanocholic acid]
- spore germination of C. difficile [6]: inhibit
- effect on microbial composition in vitro [3]: did not affect
- effect on LPS-enhanced medium levels of TNFα and IL-6 [7]: counteracted
- growth of C. difficile [8]: not inhibited

SMILES: C[C@H](CCC(=O)N[C@@H](Cc1ccccc1)C(=O)O)[C@H]1CC[C@H]2[C@@H]3[C@H](O)C[C@@H]4C[C@H](O)CC[C@]4(C)[C@H]3CC[C@]12C [PheCDCA, phenylalanochenodeoxycholic acid]
- effect on LPS-enhanced medium levels of TNFα and IL-6 [7]: counteracted

SMILES: C[C@H](CCC(=O)N[C@@H](Cc1ccccc1)C(=O)O)[C@H]1CC[C@H]2[C@@H]3[C@@H](O)[C@@H](O)[C@@H]4C[C@H](O)CC[C@]4(C)[C@H]3CC[C@]12C [Pheβ muricholic acid]
- spore germination of C. difficile [6]: inhibit

SMILES: C[C@H](CCC(=O)NCCS(=O)(=O)O)[C@H]1CC[C@H]2[C@@H]3[C@H](O)C[C@@H]4C[C@H](O)CC[C@]4(C)[C@H]3C[C@H](O)[C@]12C [TCA, Taurocholic acid]
- EC50 [2]: 277 ± 16.6 µM

SMILES: C[C@H](CCC(=O)NCCS(=O)(=O)O)[C@H]1CC[C@H]2[C@@H]3CC[C@@H]4C[C@H](O)CC[C@]4(C)[C@H]3CC[C@]12C [TLCA, taurolithocholic acid, reference compound]
- change of LPS-induced IL-6 level ([7]; 50 µM pretreatment 1 h): -4.6 fold
- change of LPS-induced TNFα level ([7]; 50 µM pretreatment 1 h): -3.6 fold

SMILES: C[C@H](CCC(=O)N[C@@H](Cc1ccc(O)cc1)C(=O)O)[C@H]1CC[C@H]2[C@@H]3[C@H](O)C[C@@H]4C[C@H](O)CC[C@]4(C)[C@H]3C[C@H](O)[C@]12C [TyrCA, tyrosocholic acid]
- spore germination of C. difficile [6]: inhibit
- effect on microbial composition in vitro [3]: did not affect
- detection in portal blood or bile after repeated oral gavage [4]: failure to detect; also recorded: did not lead to detection
- growth of C. difficile [8]: not inhibited

SMILES: C=C[C@@]1(C)CC(=O)[C@]2(O)[C@@]3(C)[C@@H](O)CCC(C)(C)[C@@H]3[C@H](O)[C@H](OC(C)=O)[C@@]2(C)O1 [forskolin, Forskolin A]
- activation of cAMP-driven reporter [9]: activated the reporter independent of TGR5 overexpression

Further lines, results first:

- EC50 [1]: 9.9 µM
SMILES: C[C@H](CCC(=O)N[C@H](Cc1ccc(O)cc1)C(=O)O)[C@H]1CC[C@H]2[C@@H]3[C@H](O)C[C@@H]4C[C@H](O)CC[C@]4(C)[C@H]3C[C@H](O)[C@]12C [D-TyrCA, D-Tyrosocholic acid]

- EC50 [1]: 6.8 µM
SMILES: C[C@H](CCC(=O)N[C@H](Cc1ccc(O)cc1)C(=O)O)[C@H]1CC[C@H]2[C@@H]3[C@H](O)C[C@@H]4C[C@H](O)CC[C@]4(C)[C@H]3CC[C@]12C [D-TyrCDCA, D-Tyrosochenodeoxycholic acid]

- EC50 [2]: 342 ± 26.7 µM
SMILES: C[C@H](CCC(=O)NCC(=O)O)[C@H]1CC[C@H]2[C@@H]3[C@H](O)C[C@@H]4C[C@H](O)CC[C@]4(C)[C@H]3C[C@H](O)[C@]12C [GCA, glycocholic acid]

- EC50 [2]: 29.4 ± 0.9 µM
SMILES: CC(CCC(=O)NCC(=O)O)C1CCC2C3C(O)CC4CC(O)CCC4(C)C3CCC12C (centres unmarked) [GCDCA, glycochenodeoxycholic acid]

- EC50 [1]: 46.3 µM
- affinity for FXRα2 relative to D/L-TyrCDCA (fold lower) ([1]; reporter cells expressing uptake transporter): 6 fold
SMILES: C[C@H](CCC(=O)N[C@@H](Cc1ccc(O)cc1)C(=O)O)[C@H]1CC[C@H]2[C@@H]3[C@H](O)C[C@@H]4C[C@H](O)CC[C@]4(C)[C@H]3C[C@H](O)[C@]12C [L-TyrCA, L-Tyrosocholic acid]

- EC50 [1]: 7.8 µM
SMILES: C[C@H](CCC(=O)N[C@@H](Cc1ccc(O)cc1)C(=O)O)[C@H]1CC[C@H]2[C@@H]3[C@H](O)C[C@@H]4C[C@H](O)CC[C@]4(C)[C@H]3CC[C@]12C [L-TyrCDCA, L-Tyrosochenodeoxycholic acid]
